The list is not random: actives were taken first. Their share in the collection is about 0.85%.
OXTR agonist – human OXTR agonists, primary screen, fluorescence, CHO-OTR cells, Fluo-8 calcium. Oxytocin receptor (Homo sapiens), P30559. Fluo-8 calcium fluorescence; normalized: DMSO 0%, oxytocin 100%. activation, % at 3 µM. 0.32% of 320,000 active. AID 2435, 2010;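 active = activation above the mean of all tested compounds plus 3 SD, cutoff set per screening run, cut at about 20% in these data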;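 note: peak over basal fluorescence ratio from a 100 s FLIPR kinetic read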
V1R ag counter – agonists of human V1a receptor, primary screen, counter-screen for OXTR agonist project, fluorescence, CHO-V1R cells; Vasopressin V1a receptor (Homo sapiens), P37288; Fluo-8 calcium fluorescence, agonist mode; 0% DMSO, 100% 3 nM vasopressin; activation, % at 3 µM; 0.25% of 320,000 active; AID 2797, 2010;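 active = activation above the mean activation of all tested compounds plus 3 SD, per screening run, cut at about 20% in these data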;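 note: signal is peak over basal fluorescence ratio across a 100 second FLIPR read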
Target sequence (P37288 whole entry, looked up): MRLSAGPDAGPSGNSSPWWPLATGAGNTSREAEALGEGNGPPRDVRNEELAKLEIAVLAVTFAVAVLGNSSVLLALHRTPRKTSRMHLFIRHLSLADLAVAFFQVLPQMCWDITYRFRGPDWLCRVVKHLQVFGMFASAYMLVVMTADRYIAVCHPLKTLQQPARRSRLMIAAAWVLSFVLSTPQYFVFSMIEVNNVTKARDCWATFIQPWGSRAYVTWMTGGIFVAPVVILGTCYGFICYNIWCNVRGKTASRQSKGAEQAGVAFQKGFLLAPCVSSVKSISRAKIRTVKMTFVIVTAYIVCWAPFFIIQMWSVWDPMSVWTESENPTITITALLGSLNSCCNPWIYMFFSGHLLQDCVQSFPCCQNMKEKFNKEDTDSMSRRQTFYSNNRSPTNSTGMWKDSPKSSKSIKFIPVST
zfTRPN1 agonist – zebrafish TRPN1 channel agonists, primary screen, cell-based, HEK293, calcium fluorescence; activation, % at 3 µM; AID 1424, 2008; 0.18% of 220,000 active; HEK293 zebrafish TRPN1-YFP, Fluo-8 calcium fluorescence; 100% = response to 87 µM carbachol;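 active = activation above its plate's cutoff, the mean activation of test wells on that plate plus 3 SD, cut at about 19% in these data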
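Assay system: Zebrafish TRPN1-YFP in HEK293 cells | Incubation: Dye loading 1 h at 37 °C, then 30 min room temperature | Measured by: Kinetic Fluo-8 fluorescence, ex 470-495, em 515-575 nm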
CRFR2-BP ag – agonists of CRF-BP/CRF-R2 complex, primary screen, cell-based, HEK293, calcium dye fluorescence, uHTS. CRF-binding protein / CRF receptor 2 complex (human). calcium dye fluorescence (FLIPR); percent of saturating CRF peptide response. activation, % at 13.2 µM. 0.46% of 350,000 active. AID 588473, 2011;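 active = activation of at least 50%, plus an integration ratio under a set limit after plate pattern correction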
TRPML3 agonist – human TRPML3 channel agonists, primary screen, cell-based, HEK293 TRPML3-YFP, Fluo-8 calcium fluorescence, 3 µM. 100% = the carbachol control signal. 0.29% of 220,000 active. activation, % at 3 µM. Mucolipin-3 (Homo sapiens), Q8TDD5;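 active = activation above its plate's cutoff, the mean activation of the plate's test wells plus 3 SD, cut at about 12% in these data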
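Material: HEK293 cells stably carrying human TRPML3-YFP; compound dosing: single dose, 3 µM final nominal compound, 0.3% DMSO final; incubation: 1-h 37 °C dye load, 5-s basal, 120-s post-compound reads; technique: Fluo-8 intracellular calcium fluorescence, excitation 470-495 nm, emission 515-575 nm; read-out basis: percent activation from peak-to-basal fluorescence ratio, scaled between DMSO and carbachol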
OXTR potentiate – human OXTR potentiators, primary screen, fluorescence, CHO-OTR cells, Fluo-8 calcium; 0.061% of 320,000 active; Oxytocin receptor (Homo sapiens), P30559; Fluo-8 calcium fluorescence, potentiator mode; 0% = oxytocin EC15, 100% = EC100; activation, % at 3 µM;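 active = activation above that plate's cutoff, the mean activation of tested compounds plus 3 SD, cut at about 6.6% in these data, passing the limit was not always enough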
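assay system = CHO-OTR cells, human receptor | schedule = compound 6 min at room temperature before oxytocin, 100 s read | detection = Fluo-8 intracellular calcium fluorescence, ex 470-495, em 515-575 nm | evaluation = normalized max/min fluorescence ratio, % activation | control set = EC15 oxytocin alone as 0%, 75 nM oxytocin (EC100) as 100%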
A number is an active result; i = inactive; nt = not tested or not shown.

SMILES	OXTR agonist	V1R ag counter	zfTRPN1 agonist	CRFR2-BP ag	TRPML3 agonist	OXTR potentiate
COCCn1c(C)cc(C(=O)CSc2ccc(NC(C)=O)cc2)c1C	i	i	i	62	i	i
COc1ccc(CC(=O)Nc2nccs2)cc1S(=O)(=O)N1CCOCC1	i	i	nt	i	nt	i
O=C(O)c1ccccc1C(=O)Nc1cccc([N+](=O)[O-])c1	i	i	i	i	i	i
CN(C)C=Nc1c(Br)cc(Br)c2nonc12	106	84	i	109	i	i
COc1cc(CNCCc2ccccc2)ccc1OCc1ccc(Cl)nc1	i	i	i	i	i	i
COc1ccc([C@H]2C[C@H](n3cc(COC(=O)c4ccccc4)nn3)[C@@H](O)CN2CC2CCCCC2)cc1	nt	nt	nt	i	nt	nt
Cc1cc(C(=O)Nc2c(C)nn(Cc3c(Cl)cccc3Cl)c2C)no1	i	i	i	i	i	i
O=C(NCc1ccccc1Br)c1cccc2c1C(=O)c1ccc(-c3ccc(OC(F)(F)F)cc3)cc1S2(=O)=O	i	i	nt	i	nt	i
Cc1ccc(S(=O)c2ccc([N+](=O)[O-])c3nonc23)cc1 (configuration not stated)	nt	nt	nt	i	nt	nt
Cc1cc(C(C)(C)C)oc1C(=O)N(CC(=O)NC1CCCC1)c1ccc(F)cc1	i	i	i	i	i	i
N#C/C(=C\c1ccc(N2CCOCC2)o1)C(=O)NCC1CCCO1 (configuration not stated)	i	i	i	i	i	i
O=c1c(Cl)c2oc3ccccc3nc-2c2ccccc12	i	i	i	207	i	i
Cc1cc(/C=C2\SC(=S)N(C)C2=O)c(C)n1-c1cccc(O)c1	i	i	i	i	i	i
C=CCC1=C/C(=C\c2c(N)n3nc(CC(=O)N4CCCC4)sc3nc2=O)C=C(OC)C1=O	i	i	nt	71.0	nt	i
O=C(NCc1ccc(OC(F)(F)F)cc1)c1cccc2c1C(=O)c1ccc(N3CCCCC3)cc1S2(=O)=O	i	i	nt	68.1	nt	i
COc1cccc(C2C=C(c3ccc(Br)s3)Nc3ncnn32)c1OC (configuration not stated)	i	i	i	106.1	i	i
COc1cc2ccccc2nn1	i	i	i	i	i	i
COc1cccc(NC(=O)c2nnn(CC(=O)Nc3cc(C)cc(C)c3)c2N)c1	i	i	nt	i	nt	i
CCCCCc1ccnc(CC(=O)c2ccc(OC)cc2)c1	nt	nt	nt	i	nt	nt
CC(C)(C)OC(=O)N1CCC(NC(=O)c2[nH]cnc2C(=O)Nc2ccccc2F)CC1	nt	nt	nt	i	nt	nt
CC(C)C[C@H]1CN=C(Nc2ccccc2)N1CCc1cccc(F)c1	51	73	nt	125	nt	i
Cc1cccc(OCC(=O)NCCCNC(=O)c2ccco2)c1	i	i	nt	i	nt	i
CN(Cc1ccccc1)C(=O)c1ccc(NC(=O)Cc2ccc(NC(=O)C3CCCN(C(=O)C4CCCC4)C3)cc2)cc1 (configuration not stated)	nt	nt	nt	i	nt	nt
O=C(c1ccc([N+](=O)[O-])cc1)N(Cc1ccc(Cl)cc1)N1C(=O)CCCC1=O	i	i	27.3	157.2	86.8	i
CCOc1ccc(-c2c(C(=O)N/N=C(\C)c3cccs3)nnn2-c2nonc2N)cc1	i	i	nt	i	nt	i
Cn1c(O)c(/C=N/NC(=O)c2cc3ccccc3cc2O)c2ccccc21	i	i	nt	117	nt	i
COc1ccccc1NC(=O)/C(C#N)=C/c1cc([N+](=O)[O-])ccc1N1CCCC1	i	i	i	92	i	i
Cc1ccc(S(=O)(=O)Oc2ccc(C(c3c(C)[nH][nH]c3=O)c3c(C)[nH][nH]c3=O)cc2)cc1	i	i	i	126	i	i
O=C(NCc1cc(C(F)(F)F)ccc1Cl)c1cccc2c1C(=O)c1ccc(N3CCCCC3)cc1S2(=O)=O	i	i	nt	53.5	nt	i

From PubChem
